This is a sample that favours compounds with a hit; in the whole collection about 3.5% have one here.
PREPL inh = inhibits the human prolyl oligopeptidase-like enzyme | Q4J6C6 | recombinant PREPL, fluorescence polarization activity-based probe | inhibition, % at 5.96 µM | 320,000 tested, 0.68% active | AID 2751; in the data active = inhibition above about 43%;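 also: 0% = enzyme with DMSO and 100% = wells lacking enzyme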
PAFAH1B2 FP inh = PAFAH1B2 (human) inhibition | 340,000 tested, 1.2% active | recombinant PAFAH1B2, FP-rhodamine activity probe, fluorescence polarization | inhibition, % at 3.39 µM | P68402 | AID 492953;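 active = inhibition above the mean of all tested compounds plus 3 SD, cut at about 24% in these data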;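 also: 0% = enzyme with DMSO and 100% = wells lacking PAFAH1B2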
pPAFAH inh = pPAFAH (human) enzyme inhibition | Q13093 | recombinant pPAFAH, FP-rhodamine probe fluorescence polarization | inhibition, % at 3.39 µM | 330,000 tested, 1.5% active | AID 463082;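 active = inhibition above the mean inhibition across the screen plus 3 SD, cut at about 25% in these data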;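 also: inhibitors block binding of the rhodamine activity-based probe so polarization drops; 0% = enzyme with DMSO and 100% = wells lacking pPAFAH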
Target sequence (Q13093 whole entry, looked up): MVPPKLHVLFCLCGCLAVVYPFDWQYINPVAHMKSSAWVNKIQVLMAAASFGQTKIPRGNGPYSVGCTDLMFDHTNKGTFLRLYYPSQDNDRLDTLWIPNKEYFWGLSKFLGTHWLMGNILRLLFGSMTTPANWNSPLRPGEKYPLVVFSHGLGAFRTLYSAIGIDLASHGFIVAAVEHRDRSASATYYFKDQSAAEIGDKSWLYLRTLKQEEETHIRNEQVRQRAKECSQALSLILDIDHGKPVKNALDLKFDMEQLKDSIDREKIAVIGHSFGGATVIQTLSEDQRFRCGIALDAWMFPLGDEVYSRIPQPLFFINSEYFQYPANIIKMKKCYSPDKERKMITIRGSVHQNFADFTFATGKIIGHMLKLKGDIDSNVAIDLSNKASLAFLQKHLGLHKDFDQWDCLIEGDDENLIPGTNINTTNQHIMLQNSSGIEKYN
PAFAH1B3 inh = PAFAH1B3 (human) inhibition | Q15102 | recombinant PAFAH1B3, FP-rhodamine probe, fluorescence polarization | inhibition, % at 3.39 µM | 340,000 tested, 0.28% active | AID 492972;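 active = inhibition above the screen-wide average of all tested compounds plus 3 SD, cut at about 25% in these data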;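 also: 0% = enzyme with DMSO only and 100% = wells lacking PAFAH1B3 protein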
Apaf1 inhib = human Apaf-1 inhibition | O14727 | 330,000 tested, 0.71% active | reconstituted apoptosome caspase-3 activity, DEVD-Rh110 fluorescence | inhibition, % at 20 µM; active = inhibition of at least 40% at 20 µM;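 also: plate controls were DMSO wells for no effect and DEVD-CHO caspase inhibitor wells for full effect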
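Material: reconstituted apoptosome with Apaf-1, cytochrome c, caspase-9, procaspase-3, dATP; medium: pH 7.5 Hepes buffer with CHAPS, BSA, DTT; also added: cytochrome c and DEVD-Rh110 substrate; timing: 30 min plus 50 min, RT; signal: Rh110 fluorescence intensity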
PAFAH2 inh = PAFAH2 (human) inhibition | inhibition, % at 3.39 µM | recombinant PAFAH2, FP-rhodamine activity probe, fluorescence polarization | 340,000 tested, 0.99% active | Q99487;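 active = inhibition above the mean over all tested compounds plus 3 SD, cut at about 30% in these data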;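 also: inhibitors block probe labeling of enzyme so polarization drops; 0% = enzyme with DMSO and 100% = wells lacking PAFAH2 protein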
Apaf-1 inh conf2 = confirmation of Apaf-1 inhibitors; shares compounds with Apaf1 inhib; reconstituted apoptosome, caspase-3 DEVD-Rh110 fluorescence; inhibition, % at 20 µM; 1,800 tested, 25% active; AID 504614;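 active = mean inhibition of at least 40% at 20 µM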;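 also: plate controls were DMSO wells for no effect and DEVD-CHO caspase inhibitor control wells for full effect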
Rh110 interf inh = interferes with Rh110 fluorescence, flagging false Apaf-1 inhibitors | activation (fluorescence interference), % at 20 µM | Rh110 fluorescence interference, quenched caspase reaction | shares compounds with Apaf1 inhib | 1,800 tested, under 10 active;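 active = signal rise of 40% or more at 20 µM, treated as a fluorescence artifact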
Apaf1 inh interf = counter-screen for Apaf-1 inhibitors: fluorescence interference, dose response | shares compounds with Apaf1 inhib | fluorescence interference counterscreen, Apaf-1 assay format | IC50, µM | 460 tested, under 10 active | AID 588538; call rule not given here
Active calls of the source: *; . = no result shown.

SMILES	PREPL inh	PAFAH1B2 FP inh	pPAFAH inh	PAFAH1B3 inh	Apaf1 inhib	PAFAH2 inh	Apaf-1 inh conf2	Rh110 interf inh	others
COc1ccc(C2(c3ccc(OC)cc3)NC(=O)N(CC(=O)Nc3ccc(N4CCOCC4)cc3)C2=O)cc1	17	3	3	2	41*	-5	28	2
COc1ccccc1NC(=O)c1nc[nH]c1C(=O)Nc1ccccc1OC	-8	-1	1	7	95*	7	0	1
COc1ccccc1Nc1cc2cc(Br)ccc2c(=O)[nH]1	23	6	16	25	97*	13	98*	16	Apaf1 inh interf=>100
CCc1ccccc1NS(=O)(=O)c1cc2c(cc1C)n(C)c(=O)c(=O)n2C	-7	5	0	5	-5	6	.	.
CCO/C=C1\SC(=S)N(c2ccc(Cl)cc2)C1=O	-28	-25	-20	-42	-109	-53	.	.
CCN1CCN(c2ccc(NC(=O)c3cc4ccccc4cc3OC)cc2C)CC1	-34	1	5	11	51*	-12	17	10
Cn1c(CN2CCCC2)nc2cc(NS(=O)(=O)c3ccc(Cl)cc3)ccc21	-1	16	9	2	3	-11	.	.
CC1CCN(CCc2nc3cc(NC(=O)COc4ccccc4)ccc3n2C)CC1	16	3	7	5	52*	7	19	-1
CCC1(CC)NC(=O)N(CC(=O)N2CCN(S(=O)(=O)c3cccc(F)c3)CC2)C1=O	15	2	6	1	8	0	.	.
CCOC(=O)c1c2ccc(OCC(=O)NN)cc2n2ccccc12	16	1	1	10	42*	0	53*	0	Apaf1 inh interf=>100
Cc1cc(O)c(C(C)C)cc1N=Cc1cc([N+](=O)[O-])ccc1O	-11	-3	3	8	44*	-6	7	1
Cn1nnnc1Sc1ncnc2scc(-c3ccc(Br)cc3)c12	28	0	11	-4	20	-8	.	.
CC(NC(=O)C1CCN(c2nnc(N3CCCC3=O)s2)CC1)c1ccccc1 (centres undefined)	15	6	6	2	5	6	.	.
O=C(OCC(=O)N1CCN(S(=O)(=O)c2ccc(Cl)cc2)CC1)c1ccc([N+](=O)[O-])o1	-1	15	1	14	69*	0	14	3
C=CCC[C@H](Cc1ccc(F)cc1)C(=O)OC[C@H]1CCCN1C(=O)[C@@H](CC=C)CC(=O)NCCO	28	5	-11	9	0	0	.	.
CCC1S/C(=N/N=C/c2ccco2)N(Cc2ccccc2)C1=O (centres undefined)	2	.	7	.	2	.	.	.
O=C(c1ccc(S(=O)(=O)Nc2ccccc2F)cc1)N1CCCC1	.	0	.	1	-1	-2	.	.
COc1ccc(NC(=O)c2cc(-c3ccncc3)nc3ccc(Br)cc23)cc1OC	17	-3	5	-1	45*	-3	12	8
COc1ccc(NC(=O)COC(=O)c2ccc3c(c2)OCO3)c(OC)c1	2	-2	5	3	-5	0	.	.
COc1ccc(N)c2c1OCCC2=O	5	0	6	20	87*	0	11	9
COc1cc(C(=O)N2CCN(c3cccc(C)c3C)CC2)ccc1OCC(=O)N1CCOCC1	29	5	-2	6	51*	4	39	6
CC1=C(O)C(=O)OC1c1c(Cl)cccc1Cl (centres undefined)	0	-2	6	2	-2	1	.	.
Cc1[nH][nH]c(=O)c1C(c1ccc(-c2cccc(C(=O)O)c2)o1)c1c(C)[nH][nH]c1=O	13	9	0	9	78*	4	31	9
c1coc(-c2nnc(-c3ccco3)nn2)c1	2	18	32*	19	84*	32*	58*	6	Apaf1 inh interf=>100
O=c1/c(=C/c2ccccn2)sc2nc3ccccc3n12	-1	4	4	8	7	5	.	.
SMILES	PREPL inh	PAFAH1B2 FP inh	pPAFAH inh	PAFAH1B3 inh	Apaf1 inhib	PAFAH2 inh	Apaf-1 inh conf2	Rh110 interf inh	others
O=c1c(-c2ccc(Oc3ccccc3)cc2)[n+]([O-])c2ccccc2n1OCc1ccccn1	2	4	5	-3	4	-4	.	.
N#Cc1c(NCCCO)nc(NCc2ccccc2)c2c1CCN(Cc1ccccc1)C2	24	2	0	-3	69*	4	21	2
CCC(CO)Oc1cc(NCc2cccnc2)c2ncn(C(C)C)c2c1 (centres undefined)	21	2	4	1	63*	-3	25	-1
COc1ccc(/C=N/N=C2/NC(=O)C(CC(=O)O)S2)cc1OCc1ccccc1Cl (centres undefined)	2	2	8	-2	6	-2	.	.
O=C(Nc1ccc2ncccc2c1)c1ccccc1	6	-7	1	6	-9	-10	.	.
N/C(Cc1ccc([N+](=O)[O-])cc1)=N\OC(=O)c1ccccc1Br	10	2	7	6	6	-1	.	.
c1ccc2c(c1)CCN(C1=Nc3cccc4cccc1c34)C2	.	13	.	-2	43*	9	10	5
Cc1c(CCOC(=O)CC23CC4CC(CC(C4)C2)C3)sc[n+]1CC(=O)c1ccc(Br)cc1	37	2	4	-2	49*	2	32	16
COc1cccc(-c2sc3ccccc3c2-c2ccc(OCCN(C)C)cc2)c1	3	-1	5	8	76*	-5	20	7
O=C(COC(=O)c1ccc(S(=O)(=O)N2CCOCC2)cc1)NC1CCCC1	1	2	5	3	0	-2	.	.
COC(=O)c1ccc(-c2ccc(C(c3c(C)[nH][nH]c3=O)c3c(C)[nH][nH]c3=O)o2)cc1	6	7	14	17	44*	11	42*	0	Apaf1 inh interf=>100
O=C1NC(Cc2c[nH]c3ccccc23)C(=O)N1CCOc1ccc(F)cc1 (centres undefined)	-61	9	3	12	6	-3	.	.
CCc1ccccc1OCC(=O)Nc1ccc(N2CCCC2)cc1C	.	0	.	4	43*	4	26	4
